Assay results from ChEMBL document CHEMBL1152166, “Activation and inhibition of leukotriene A4 hydrolase aminopeptidase activity by diphenyl ether and derivatives” (Bioorg Med Chem Lett, 2008).
The source made the active and inactive calls. The rule behind the calls is not given here.

Experiments:
[1] = target: T1, Leukotriene A-4 hydrolase (Homo sapiens, UniProt P09960); assay: Inhibition of aminopeptidase activity of human recombinant leukotriene A4 hydrolase expressed in Escherichia coli assessed as p-nitroanilide release by spectrophotometry
T1 sequence (P09960 whole entry): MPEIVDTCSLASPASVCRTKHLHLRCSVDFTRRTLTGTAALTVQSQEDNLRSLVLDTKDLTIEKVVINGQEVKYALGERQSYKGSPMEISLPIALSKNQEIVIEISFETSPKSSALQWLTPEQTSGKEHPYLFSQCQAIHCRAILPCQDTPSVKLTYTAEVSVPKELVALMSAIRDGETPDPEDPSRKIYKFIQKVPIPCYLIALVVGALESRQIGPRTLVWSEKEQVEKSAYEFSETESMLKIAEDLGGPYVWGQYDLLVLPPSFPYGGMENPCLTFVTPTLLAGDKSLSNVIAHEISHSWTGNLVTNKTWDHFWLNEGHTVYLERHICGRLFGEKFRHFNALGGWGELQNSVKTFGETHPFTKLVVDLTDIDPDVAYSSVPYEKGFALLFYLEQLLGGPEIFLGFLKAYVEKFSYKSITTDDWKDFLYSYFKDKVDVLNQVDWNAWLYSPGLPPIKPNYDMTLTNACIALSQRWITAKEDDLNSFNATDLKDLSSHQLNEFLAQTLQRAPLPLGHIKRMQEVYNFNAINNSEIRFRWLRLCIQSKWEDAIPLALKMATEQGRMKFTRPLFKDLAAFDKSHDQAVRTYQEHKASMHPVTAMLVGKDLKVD
Summary of the method: (§1)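 Recombinant human LTA4H, expressed from a pET 21a construct in E. coli and purified by ammonium sulfate precipitation, anion-exchange and gel filtration. Aminopeptidase activity was read spectrophotometrically as p-nitroanilide released from Ala-pNA. Values are the average of three experiments with standard deviation. Substrate dependence was examined by Lineweaver–Burk analysis to give apparent Km, Vmax, KA, α and β.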

[2] = target: T2, Leukotriene A-4 hydrolase (Homo sapiens) (UniProt P09960); assay: Inhibition of epoxide hydrolase activity of human recombinant leukotriene A4 hydrolase expressed in Escherichia coli assessed as LTB4 production at 100 uM by RP-HPLC
T2 sequence (whole entry): T1 sequence (P09960 whole entry)

[3] = target: T1, Leukotriene A-4 hydrolase; assay: Activation of aminopeptidase activity of human recombinant leukotriene A4 hydrolase expressed in Escherichia coli assessed as p-nitroanilide release by spectrophotometry; summary of the method: as §1
[4] = target: T2, Leukotriene A-4 hydrolase (Homo sapiens); assay: Activation of aminopeptidase activity of human recombinant leukotriene A4 hydrolase expressed in Escherichia coli assessed as p-nitroanilide release at 100 uM by spectrophotometry; summary of the method: as §1
[5] = target: T2, Leukotriene A-4 hydrolase (Homo sapiens); assay: Activation of aminopeptidase activity of human recombinant leukotriene A4 hydrolase expressed in Escherichia coli by spectrophotometry in presence of >0.65 mM […]; summary of the method: as §1
[6] = target: T2, Leukotriene A-4 hydrolase (Homo sapiens); assay: Inhibition of aminopeptidase activity of human recombinant leukotriene A4 hydrolase expressed in Escherichia coli by spectrophotometry in presence of <0.65 mM […]; summary of the method: as §1
[7] = target: T1, Leukotriene A-4 hydrolase; assay: Inhibition of epoxide hydrolase activity of human recombinant leukotriene A4 hydrolase expressed in Escherichia coli assessed as LTB4 production by RP-HPLC

SMILES | IC50 [1] [µM] | Activity [2] | AC50 [3] [µM] | Activity [4] | Activity [5] | Activity [6] | IC50 [7] [µM]
CCCCOc1ccc(Oc2ccc(O)cc2)cc1 | 5.56 | inactive | – | – | – | – | –
CCCCOc1ccc(Oc2ccccc2)cc1 | 5.72 | inactive | – | – | – | – | –
CCCCCOc1ccc(Oc2ccccc2)cc1 | 4.13 | inactive | – | – | – | – | –
COc1ccc(Oc2ccccc2)cc1 | – | inactive | 3.39 | Active | – | – | –
NCCOc1ccc(Oc2ccccc2)cc1 | 0.228 | – | – | – | – | – | 0.035
Oc1ccc(Oc2ccccc2)cc1 | – | inactive | 11.1 | Active | – | – | –

Continued, values first:

IC50 [1] [µM] | Activity [2] | AC50 [3] [µM] | Activity [4] | Activity [5] | Activity [6] | IC50 [7] [µM] | SMILES
– | inactive | 6.01 | Active | – | – | – | c1ccc(Oc2ccccc2)cc1 [DIPHENYLETHER]
2.48 | inactive | – | – | – | – | – | CCCCCOc1ccc(Oc2ccc(O)cc2)cc1
– | inactive | 17 | Active | – | – | – | COc1ccc(Oc2ccc(O)cc2)cc1
– | inactive | 2.82 | Active | – | – | – | CCOc1ccc(Oc2ccccc2)cc1
5.69 | inactive | – | – | – | – | – | CCCOc1ccc(Oc2ccc(O)cc2)cc1
– | inactive | – | – | Active | Active | – | CCCOc1ccc(Oc2ccccc2)cc1
– | inactive | 14.8 | Active | – | – | – | CCOc1ccc(Oc2ccc(O)cc2)cc1
